Myeloid diff MLP – compounds promoting myeloid differentiation; ER-HoxA9 myeloid progenitors, lysozyme-GFP differentiation, flow cytometry; calls only at 10 µM; actives 1% (n = 360,000);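 active means normalized GFP-positive differentiation at or above the plate's own cutoff, the solvent-only control mean plus 3 SD; inconclusive means no clear call, values can overlap the other calls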;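 further: cells exposed to compound for four days before flow analysis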
MT1-MMP act inh – MT1-MMP (human) activation inhibition; P50281; HT1080 RFP-PRO-GFP cells, GFP/RFP ratio fluorescence, overnight; percent of plate control window, DMSO zero; GFP/RFP ratio change, % at 20 µM; actives 0.061% (n = 360,000); AID 651647;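 active means GFP/RFP ratio change of at least 30% with cell ATP level not reduced by more than half and red fluorescence within 50% of control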
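Assay system: HT1080 RFP-PRO-GFP cells. Benchmarks: DMSO vehicle wells and RFP-L50D-GFP reporter cell wells. Times: overnight cell settling, then overnight compound exposure, 37 °C, 5% CO2. Compound: 20 µM single dose, 1% DMSO. Read-out basis: GFP/RFP fluorescence ratio.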
CendR NRP1 mod – modulators of CendR peptide binding to human neuropilin-1. FAM-RPARPAR peptide binding to NRP-1, fluorescence polarization. AID 602438. inhibition, % at 25 µM. actives 0.85% (n = 360,000). O14786;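 active means inhibition or corrected inhibition above about 18%, plus a signal ratio from 0.5 to 1.5, limit read from the data, passing the limit was not always enough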
DAGLB inh – diacylglycerol lipase beta (human) inhibition; Q8NCG7; HEK293T DAGLB membrane lysate, EnzChek fluorogenic substrate; inhibition, % at 5.17 µM; actives 0.059% (n = 340,000); in the data active means inhibition above about 34%
Target sequence (Q8NCG7 whole entry, looked up): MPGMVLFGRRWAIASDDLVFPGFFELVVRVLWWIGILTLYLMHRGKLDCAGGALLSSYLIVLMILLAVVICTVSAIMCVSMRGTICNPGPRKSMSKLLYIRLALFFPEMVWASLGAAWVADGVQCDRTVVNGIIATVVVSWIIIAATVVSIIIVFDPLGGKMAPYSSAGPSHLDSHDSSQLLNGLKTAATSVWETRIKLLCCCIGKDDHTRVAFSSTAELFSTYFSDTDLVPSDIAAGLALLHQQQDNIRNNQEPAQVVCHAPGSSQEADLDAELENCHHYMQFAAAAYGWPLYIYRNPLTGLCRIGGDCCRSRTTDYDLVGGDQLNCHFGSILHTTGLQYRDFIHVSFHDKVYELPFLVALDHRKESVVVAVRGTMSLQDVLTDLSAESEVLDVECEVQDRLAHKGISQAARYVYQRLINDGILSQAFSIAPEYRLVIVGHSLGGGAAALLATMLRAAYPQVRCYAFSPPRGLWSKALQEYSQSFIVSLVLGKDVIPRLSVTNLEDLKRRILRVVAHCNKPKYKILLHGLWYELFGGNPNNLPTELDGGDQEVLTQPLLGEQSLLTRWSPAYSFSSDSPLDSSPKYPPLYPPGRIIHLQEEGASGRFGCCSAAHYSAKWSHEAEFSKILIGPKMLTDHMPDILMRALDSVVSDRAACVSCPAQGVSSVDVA
SENP1 inh – blocks the human SENP1 SUMO protease catalytic domain; inhibition, % at 10 µM; actives 0.21% (n = 360,000); recombinant SENP1 catalytic domain, CyPet-SUMO1-YPet FRET cleavage; AID 624204;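 active means inhibition at least 30% at 10 µM, raw YFP signal under a set limit, fluorescence ratio 0.5 to 1.5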
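material = recombinant human SENP1 catalytic domain, His6-tagged | quantity = 20 pM enzyme | reagent = 25 nM SUMO1 FRET substrate | compound dosing = 10 µM single point, 0.5% DMSO | timing = 50 min enzyme reaction, room temperature, light-protected | detection = FRET, CFP and YFP emission | control set = no-enzyme low, enzyme-DMSO high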
beta cell repl – induces beta-cell replication in MIN6 cells. MIN6 cells proliferation, ATPlite luminescence, 48 h; cells starved in 0.2% serum; 100% = growth in 10% serum. proliferation, % at 10 µM. actives 0.29% (n = 330,000);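 active means compounds whose signal lies at least 3.5 SD above the mean of all wells on their plate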
A number is an active result; n = inactive; u = inconclusive; x = no result given; + = active, no number. Rows were chosen to be rich in hits. Some 2.4% of all compounds tested hit in one or more screens of this group.

SMILES | Myeloid diff MLP | MT1-MMP act inh | CendR NRP1 mod | DAGLB inh | SENP1 inh | beta cell repl
O=S1(=O)C[C@@H](N2CCN(c3ccccn3)CC2)[C@H](COCc2ccccc2)N1 | n | n | n | n | n | x
CC1=C(C(=O)Nc2ccccn2)C(c2cn(C)nc2C)C2=C(CCCC2=O)N1 (stereo unspecified) | n | n | n | n | n | n
O=C(CC1CCCC1)N1CCN(S(=O)(=O)c2ccccc2)CC1 | + | n | n | n | n | n
O=C(NC1CCCC1)C(c1ccccn1)N(C(=O)c1csnn1)c1ccccc1Cl (stereo unspecified) | n | n | n | n | n | n
COc1cccc2cc(-c3nc4ccccc4o3)c(=O)oc12 | + | n | 29.6 | n | n | n
O=[N+]([O-])c1cnccc1Nc1ccccc1 | n | n | n | n | n | n
O=C(c1ccc2c(c1)OCO2)N1CCN(S(=O)(=O)c2ccc(Br)cc2Cl)CC1 | n | n | n | n | n | n
COc1nc(-c2ccccc2)nnc1-c1ccccc1 | n | n | n | n | n | x
Cc1cc(C)n2c(SCC(=O)N(CC(C)C)c3c(N)n(CC(C)C)c(=O)[nH]c3=O)nnc2n1 | n | n | n | n | n | n
COC(=O)C[C@@H]1CC[C@@H](NS(=O)(=O)c2ccccc2OC)[C@@H](CO)O1 | n | n | n | x | n | x
NNc1nc(C(F)(F)F)nc2ccccc12 | n | n | n | n | n | n
Cc1nc2c(OCc3cccc(Cl)c3)cccn2c1N(C)Cc1cccs1 | n | x | n | x | n | x
Cn1c(N)c(S(=O)(=O)N2CCN(c3cccc(Cl)c3)CC2)c(=O)n(C)c1=O | n | n | n | n | n | n
CCOC(=O)Nc1nnc(-c2cccc(OC)c2)s1 | n | n | 25.8 | n | n | n
CN(C)CCCN(C(=O)c1ccc2c(c1)CCCC2)c1nc2ccc(Cl)cc2s1 | + | n | n | n | n | n
Nc1nonc1-n1nnc(C(=O)N/N=C/c2cccc(Cl)c2Cl)c1CN1CCCC1 | n | n | n | n | n | n
CC(/C=C/c1ccccc1)=N\NC(=O)CCc1ccccc1 | n | n | 24 | n | n | n
CC[C@]12c3[nH]c4cc(-c5ccco5)ccc4c3CCN1C(=O)[C@@H](CC(=O)NCCCn1ccnc1)C[C@@H]2C(=O)N1CCN(C(=O)C2CC2)CC1 | + | n | n | n | n | x
COc1ccc(S(=O)(=O)N2CCCCCC2)cc1NC(=O)CN(C)Cc1ccc2c(c1)OCO2 | + | n | n | n | n | n
COC(=O)COc1ccc2cc(-c3ccc(OC)cc3)c(=O)oc2c1 | n | n | 20 | n | n | n
COC(=O)c1cc(C)nc2c1C(=O)C(=O)C=C2N1CCOCC1 | u | n | 29 | n | n | n
Cc1ccc(NC(=O)CCC(=O)N2CCN(S(=O)(=O)c3ccc(C)cc3)CC2)cc1 | n | n | 45 | n | n | n
CC(C)(C)C(=O)COC(=O)c1cc(-c2ccncc2)nc2ccccc12 | n | n | 27.2 | n | n | n
O=C(CNS(=O)(=O)c1ccccc1F)OCC(=O)c1c[nH]c2ccccc12 | n | n | n | n | n | n
COc1ccc(-c2cc(NC(=O)c3cncn3-c3ccccc3)ccc2OC)cc1 | + | n | n | n | n | n
SMILES | Myeloid diff MLP | MT1-MMP act inh | CendR NRP1 mod | DAGLB inh | SENP1 inh | beta cell repl
O=C(NCCCN1CCOCC1)c1ccc2nc(Cc3cccc(Cl)c3)oc2c1 | n | n | n | n | n | n
CC(C)(C)N(NC(=O)Nc1ccc(Cl)cc1)C(=O)c1ccccc1 | x | n | 29 | n | n | n
CCC(C)N1C(=O)/C(=C/c2c(NCCCOC(C)C)nc3c(C)cccn3c2=O)SC1=S (stereo unspecified) | + | n | n | n | n | n
CC[n+]1c(/C=C/C=C/N(C(C)=O)c2ccccc2)sc2ccccc21 | + | n | n | n | n | n
S=C(NCC1CCCO1)Nc1ccccc1 (stereo unspecified) | n | n | 21 | n | n | n
Cc1c(C)n2c(SCC(=O)N3CCC(C)CC3)nnc2[nH]c1=O | n | n | 24 | n | n | n
CCc1nc2ccc(C(=O)N3CCN(S(=O)(=O)CC)CC3)cn2c1N(CC)CCN(C)C | n | n | n | x | n | x
CCOc1ccc(NC(=S)NCC(c2cccnc2)N2CCOCC2)cc1 (stereo unspecified) | n | n | n | n | n | n
Cc1cc(Br)cn2c(Cc3ccccc3)c(C3CCCCC3)nc12 | n | n | n | x | n | x
CC(=O)OCC1OC(OCc2cn(C[C@H]3CC[C@H](Cn4cc(COC5OC(COC(C)=O)C(OC(C)=O)C(OC(C)=O)C5OC(C)=O)nn4)O3)nn2)C(OC(C)=O)C(OC(C)=O)C1OC(C)=O (stereo partly specified) | n | n | 19 | n | n | n
COc1ccc2nc(C)cc(NCc3ccc(F)cc3)c2c1 | + | n | n | n | n | n
Cc1ccc(Cn2c(=N)n(CC(O)COc3ccccc3)c3ccccc32)cc1 (stereo unspecified) | x | n | 24.1 | n | n | n
Cc1ccn2c(NC3CCCCC3)c(-c3ccc(SC4CCCCC4)cc3)nc2c1 | + | n | n | x | n | x
CN(C)c1ccc(/C=C(/C#N)C(=O)Nc2nc3c(s2)CCN(Cc2ccccc2)C3)cc1 | + | n | n | n | n | x
O=C(CN1C(=O)NC2(CCCC2)C1=O)NNC(=O)c1ccccc1F | n | n | n | n | n | n
Cc1csc(=O)n1CCC(=O)OCC(=O)Nc1ccc(C(N)=O)cc1 | n | n | 23 | n | n | n
Cc1ccccc1OCC(=O)Nc1c2c(nn1C(C)(C)C)CS(=O)(=O)C2 | + | n | n | n | n | n
CC(C)OC1=CC(=O)OC(c2cccc(Cl)c2)C1 (stereo unspecified) | n | n | n | x | n | x
O=C1CN(c2ccccc2Cl)C(=O)CN1c1ccccc1Cl | n | n | n | n | n | n
COCCNC(=O)/C(C#N)=C/c1ccc2c(c1)OCO2 | n | n | 34.7 | n | n | n
CC1(C)CC(N2CCN(CCO)CC2)=CC(=S)N1 | + | n | n | n | n | n
Cc1cccc(C)c1NC(=O)CN1CCN(C(=O)c2ccc(OCc3cn4ccccc4n3)cc2)CC1 | n | n | 29.7 | n | n | n
O=C(N1CCN(c2ncccn2)CC1)C12CC3CC(CC(C3)C1)C2 | n | n | n | n | n | n
O=C(CCCNS(=O)(=O)c1ccc(Cl)c(Cl)c1)NCCc1ccccn1 | n | n | n | n | n | n
Cc1ccc(NS(=O)(=O)c2cccc(C(=O)O)c2)c(C)c1 | n | n | n | n | n | n
Cc1ccc(C)c(-n2c(SCC(=O)N3CCC(C(=O)O)CC3)nnc2-c2cccc(Cl)c2)c1 | n | n | 27 | n | n | n
CCC(=O)N[C@H]1CC[C@@H](CCn2cc(C3CC3)nn2)O[C@@H]1CO | n | n | n | x | n | x
N#C/C(=C\c1ccc(N2CCOCC2)o1)c1ccccc1 | x | n | n | n | n | n

High-throughput results deposited in PubChem BioAssay by several laboratories.
